Reference: the RNAGym collection of RNA variant scans (doi:10.1126/science.aae0568)
Fewer inactive variants are shown than the library holds.

B1: tRNA (parent)
chain: GUUCCGUUGGCGUAAUGGUAACGCGUCUCCCUCCUAAGGAGAAGACUGCGGGUUCGAGUCCCGUACGGAACG

Variants of: B1
Assay: yeast fitness relative to wild type (ratio to wild type); higher = fitter; tRNA-Arg(CCU), competitive growth, 37 C, YPD
In short: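 Variants of the tRNA-Arg(CCU) gene, chemically synthesised with a 3% per-site mutation rate at 69 sites, were placed at the native genomic locus in Saccharomyces cerevisiae. The pooled strains were competed in YPD at 37°C for 24 hours in six parallel replicates. Gene amplicons from the start population and from each end population were read by 100-nucleotide paired-end sequencing. Darwinian fitness relative to wild type came from changes in genotype frequencies; genotypes needed ≥ 100 starting reads, and estimates < 0.5 were set to 0.5.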

Row | Variant | yeast fitness
1 | GUUCCGUUGGCGUAAUGGUAACGCGGCUCCCUCCUAAGGAGCAGACCGCGGGUUCGAGUCCCGUACGGAACG [U26G A42C U47C] | 0.816
2 | GUUCCGUUGGCGUAAUGGUAACGCGCCUCCCACUUAACGAGAAGACUGCGAGUUCGAGUUCUGUACGGAACG [U26C U32A C34U G38C G51A C60U C62U] | ≤ 0.5
3 | GUUCCGUUGGCGUAAUGGUAACGCGCCUCCCUUCUAAGGAGAAGACUGCGGCUUCGAGUCCCGUACGGAACG [U26C C33U G52C] | 0.609
4 | GUUCCGUUGGCGUAAUGGUAACGCGCCUCCCUUCUAAGGUGAAGACUGCGGGUUCGAGUCCCGUACGGAACG [U26C C33U A40U] | ≤ 0.5
5 | GUUCCGUUGGCGUAAUGGUAACGCGGCUCCCUCCUAAGGAGUAGACUGCGGGUUCGAGUCCCGUACGGAACG [U26G A42U] | 0.795
6 | GUUCCGUUGGCGUAAUGGUAACGCGCCUCCCUCCUAAGGAGAAGACAGCGGGUUCGAGUCCCGUACGGAACG [U26C U47A] | 0.721
7 | GUUCCGUUGGCGUAAUGGUAACGCGCCUCCCUCCUAAGGAGAAGACUGCGGGUUCGAGUCGCGUACGGAACG [U26C C61G] | 0.591
8 | GUUCCGUUGGCGUAAUGGUAACGCGCCUCCCUCCUAAGGAGAAGACUGGGGGUUCGAGUCCCGUACGGAACG [U26C C49G] | 0.842
9 | GUUCCGUUGGCGUAAUGGUAACGCGGCUCCCUCCUAAGGGGAAGACUGCGGGUUCGAGUCCCGUACGGAACG [U26G A40G] | 0.778
10 | GUUCCGUUGGCGUAAUGGUAACGCGCCUCCCUCCUAAGGAGAAGACUGCGGGUUCGAGUACCGUACGGAACG [U26C C60A] | 0.572
11 | GUUCCGUUGGCGUAAUGGUAACGCGCCUCCCUCCUAAGGAGAAGACUGCGGGUUCGAGUCGGGUACGGAACG [U26C C61G C62G] | ≤ 0.5
12 | GUUCCGUUGGCGUAAUGGUAACGCGCCUCCCUCCUAAGGAGAAGACUGCGGGUUCGAGUCCCGUAAGGAACG [U26C C66A] | 0.631
13 | GUUCCGUUGGCGUAAUGGUAACGCGCCUCCCUCCUAAGGAGAAGACUGCGGGUUCCAGUCCCGUACGGAACG [U26C G56C] | 0.697
14 | GUUCCGUUGGCGUAAUGGUAACGCGCCUCCCUCCUAAGGAGAAGACUGCGAGUUCGAGUCCCGUACGGAACG [U26C G51A] | 0.774
15 | GUUCCGUUGGCGUAAUGGUAACGCGGUUCCCUCCUAAGGAGAAGACUGUGGGUUCGAGUCCCGUAUGGAACG [U26G C27U C49U C66U] | 0.577
16 | GUUCCGUUGGCGUAAUGGUAACGCGCCUCCCUCCUAAGGAGAAGACUGCGGGUUCCAGUCCCGUGCGGAACG [U26C G56C A65G] | ≤ 0.5
17 | GUUCCGUUGGCGUAAUGGUAACGCGCCUCCCUCCUAAGGACAAGACUGCGGGUUCGAGUCCCGUACGGAACG [U26C G41C] | 0.947
18 | GUUCCGUUGGCGUAAUGGUAACGCGCCUCCCUCCAAAGGAGAAGACUGCGGGUUCGAGUCCUGUACGGAACG [U26C U35A C62U] | 0.523
19 | GUUCCGUUGGCGUAAUGGUAACGCGCCCGCCUCAUAAGGAGAAGACUGCGGGUUCGAGUCCCGUACGGAACG [U26C U28C C29G C34A] | ≤ 0.5

Row | Variant | yeast fitness
20 | GUUCCGUUGGCGUAAUGGUAACGCGCCUCCCUCCUAAGGAGAAGACUGCGGGUUCGAGUCCCGUACGAAACG [U26C G68A] | 0.863
21 | GUUCCGUUGGCGUAAUGGUAACGCGCCUCCCUCCUAAGGAGAAGACUGCGGGUUCGAGUCCCGUACGUAACG [U26C G68U] | 0.821
22 | GUUCCGUUGGCGUAAUGGUAACGCGCCUCCCUCCUAAGGAGAAGAUUGCGGGUUCGAGUCCCGUACGGAACG [U26C C46U] | 0.928
23 | GUUCCGUUGGCGUAAUGGUAACGCGCCUCCCUCCUAAGGAGAAGAAUGCGGGUUCGAGUCCCGUACGGAACG [U26C C46A] | 0.882
24 | GUUCCGUUGGCGUAAUGGUAACGCGCCUCCCUCCUAAGGAGAAGAGUGCGGGUUCGAGUCCCGUACGGAACG [U26C C46G] | 0.894
25 | GUUCCGUUGGCGUAAUGGUAACGCGCCUCCCUCCCAAGGAGAAGACUGCGGGUUCGAGUCCCGGGGGGAACG [U26C U35C U64G A65G C66G] | ≤ 0.5
26 | GUUCCGUUGGCGUAAUGGUAACGCGCCUCCCUCCUAAGGAGAAGACUGCGGGUUCGAGUCCCGAACGGAACG [U26C U64A] | 0.699
27 | GUUCCGUUGGCGUAAUGGUAACGCGCCACCCUCCUAAGGAGAAGACUGCGGGUUCGAGUCCCGUACGGAACG [U26C U28A] | 0.727
28 | GUUCCGUUGGCGUAAUGGUAACGCGCCCCCCUCCUAAGGAGAAGACUGCGGGUUCGAGUCCCGUACGGAACG [U26C U28C] | 0.81
29 | GUUCCGUUGGCGUAAUGGUAACGCGCCUCCCUCCUAAGGAGAAGACUGCGGGUUCGAGUCCCAUACGGAACG [U26C G63A] | 0.916
30 | GUUCCGUUGGCGUAAUGGUAACGCGCCUCCCUCCUAAGGAGAAGAAGGCAGGUUCGAGUCCCGUACGGCACG [U26C C46A U47G G50A A69C] | ≤ 0.5
31 | GUUCCGUUGGCGUAAUGGUAACGCGGCUCCCUCCUACGGAGAAGACUGCGGGUUCGAGUCCCGUACGGAACG [U26G A37C] | 0.652
32 | GUUCCGUUGGCGUAAUGGUAACGCGCCUCCCUCCUAAGGAGAAGACUGGGGGUUUGAGUCCCGUACGGAACG [U26C C49G C55U] | ≤ 0.5
33 | GUUCCGUUGGCGUAAUGGUAACGCGCCUCCCUUCUAAGGAGAAGACUGCGGGAUCGAGUCCCGUAAGGAACG [U26C C33U U53A C66A] | ≤ 0.5
34 | GUUCCGUUGGCGUAAUGGUAACGCGCCUCCCUGCUAAGGAGUAGACUGCGGGUUCGAGUCCCGUACGGAACG [U26C C33G A42U] | ≤ 0.5
35 | GUUCCGUUGGCGUAAUGGUAACGCGCCUCCCUCCCAUGGAGAAGACUGCGGGUUCGAGUCCCGUACGGAACG [U26C U35C A37U] | ≤ 0.5
36 | GUUCCGUUGGCGUAAUGGUAACGCGCCUCCCUCCCAGGGAGAAGACUGCGGGUUCGAGUCCCGUACGGAACG [U26C U35C A37G] | 0.528
37 | GUUCCGUUGGCGUAAUGGUAACGCGCCUCCCCCCUAAGGAGAAGACUGCGGGUUCGAGUCCCGUACGGAGCG [U26C U32C A70G] | 0.659
38 | GUUCCGUUGGCGUAAUGGUAACGCGCCUCCCCCCUAAGGAGAAGACAGCGGGUUCGAGUCCCGUACGGAACG [U26C U32C U47A] | ≤ 0.5
